Test results from ChEMBL document CHEMBL2203031, “Inhibitors of the NAD(+)-Dependent Protein Desuccinylase and Demalonylase Sirt5” (ACS Med Chem Lett, 2012).
The source made the active and inactive calls. No cut-off for these calls is given here.

What was measured:
[1] = target: T1, NAD-dependent protein deacetylase sirtuin-2 (Homo sapiens, UniProt Q8IXJ6); experiment: Inhibition of recombinant SIRT2 using ZMAL substrate after 4 hrs by homogeneous fluorescence assay
T1 sequence (Q8IXJ6 whole entry): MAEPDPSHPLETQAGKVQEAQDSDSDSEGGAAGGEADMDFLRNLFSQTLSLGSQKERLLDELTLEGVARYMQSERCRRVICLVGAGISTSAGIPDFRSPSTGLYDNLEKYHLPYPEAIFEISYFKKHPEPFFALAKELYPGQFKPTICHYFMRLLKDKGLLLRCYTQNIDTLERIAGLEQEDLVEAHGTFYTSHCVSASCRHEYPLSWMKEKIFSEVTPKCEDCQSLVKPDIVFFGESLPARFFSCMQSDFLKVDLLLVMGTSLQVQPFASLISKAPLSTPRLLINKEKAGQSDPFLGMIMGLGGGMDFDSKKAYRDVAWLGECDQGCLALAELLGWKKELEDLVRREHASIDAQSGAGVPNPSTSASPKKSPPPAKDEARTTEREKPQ

[2] = target: NAD-dependent protein deacylase sirtuin-5, mitochondrial (Homo sapiens, UniProt Q9NXA8); experiment: Inhibition of SIRT5 using ZK(suc)A substrate after 1 hr by homogeneous fluorescence assay
Sequence of NAD-dependent protein deacylase sirtuin-5, mitochondrial (Q9NXA8 whole entry): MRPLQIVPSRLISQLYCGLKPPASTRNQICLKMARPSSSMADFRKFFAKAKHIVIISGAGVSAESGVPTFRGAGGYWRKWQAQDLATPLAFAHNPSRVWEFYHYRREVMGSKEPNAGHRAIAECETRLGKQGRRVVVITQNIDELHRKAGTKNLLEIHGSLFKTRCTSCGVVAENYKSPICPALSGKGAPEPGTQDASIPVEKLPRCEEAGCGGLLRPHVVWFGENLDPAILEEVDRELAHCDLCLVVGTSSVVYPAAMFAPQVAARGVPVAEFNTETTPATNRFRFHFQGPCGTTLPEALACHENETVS
How it was run: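 Recombinant Sirt5 reacted with 200 µM succinyl-lysine AMC substrate ZK(s)A and 500 µM NAD+ in pH 8.0 Tris buffer (130 mM NaCl, 3 mM KCl, 1 mM MgCl2, 0.1% PEG8000) with DMSO <2%. Ran 1 h at 37 °C, then trypsin for 2 min at 37 °C. Conversion without inhibitor set to 4–10%. Inhibition calculated against DMSO control, at least two independent runs; IC50 from curve fit.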

[3] = target: T2, NAD-dependent protein deacetylase sirtuin-1 (Homo sapiens, UniProt Q96EB6); experiment: Inhibition of recombinant SIRT1 using ZMAL substrate after 4 hrs by homogeneous fluorescence assay
T2 sequence (Q96EB6 whole entry): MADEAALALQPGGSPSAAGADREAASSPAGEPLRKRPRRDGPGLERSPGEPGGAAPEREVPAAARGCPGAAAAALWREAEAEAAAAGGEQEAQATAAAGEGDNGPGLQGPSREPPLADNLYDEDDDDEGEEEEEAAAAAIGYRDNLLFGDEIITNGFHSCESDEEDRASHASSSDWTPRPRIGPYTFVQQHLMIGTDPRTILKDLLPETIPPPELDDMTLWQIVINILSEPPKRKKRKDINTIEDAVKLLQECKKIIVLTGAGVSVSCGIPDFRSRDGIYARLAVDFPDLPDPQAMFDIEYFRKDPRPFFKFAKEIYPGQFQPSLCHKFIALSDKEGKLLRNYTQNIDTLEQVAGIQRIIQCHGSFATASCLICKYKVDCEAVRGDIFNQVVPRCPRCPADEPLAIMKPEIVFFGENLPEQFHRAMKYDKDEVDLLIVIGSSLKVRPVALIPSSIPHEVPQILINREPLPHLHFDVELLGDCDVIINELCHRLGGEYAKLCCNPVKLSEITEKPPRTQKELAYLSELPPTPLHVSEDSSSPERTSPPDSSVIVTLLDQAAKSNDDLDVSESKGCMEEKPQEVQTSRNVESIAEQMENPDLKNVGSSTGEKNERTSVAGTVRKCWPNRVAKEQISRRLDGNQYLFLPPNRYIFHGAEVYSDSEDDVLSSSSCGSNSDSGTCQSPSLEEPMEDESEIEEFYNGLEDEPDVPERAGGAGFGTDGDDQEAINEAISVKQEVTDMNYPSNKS

[4] = target: T3, NAD-dependent protein deacetylase sirtuin-3, mitochondrial (Homo sapiens, UniProt Q9NTG7); experiment: Inhibition of recombinant SIRT3 using ZMAL substrate after 4 hrs by homogeneous fluorescence assay
T3 sequence (Q9NTG7 whole entry): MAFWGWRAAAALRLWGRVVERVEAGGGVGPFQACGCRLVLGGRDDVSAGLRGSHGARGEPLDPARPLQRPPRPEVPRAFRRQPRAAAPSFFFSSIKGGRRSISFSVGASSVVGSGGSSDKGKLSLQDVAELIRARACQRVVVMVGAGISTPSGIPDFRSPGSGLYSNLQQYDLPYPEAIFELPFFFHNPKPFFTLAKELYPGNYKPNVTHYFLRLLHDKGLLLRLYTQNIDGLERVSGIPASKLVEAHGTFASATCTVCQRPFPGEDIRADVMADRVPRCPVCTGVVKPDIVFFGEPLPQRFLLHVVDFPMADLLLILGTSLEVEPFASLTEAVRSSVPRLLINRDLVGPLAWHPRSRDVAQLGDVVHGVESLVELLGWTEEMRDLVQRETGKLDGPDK

[5] = target: T4, NAD-dependent protein deacetylase sirtuin-3, mitochondrial (Homo sapiens) (UniProt Q9NTG7); experiment: Inhibition of recombinant SIRT3 using ZMAL substrate at 50 uM after 4 hrs by homogeneous fluorescence assay
T4 sequence (whole entry): T3 sequence (Q9NTG7 whole entry)
How it was run: (§1)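 Recombinant Sirt1, Sirt2 or Sirt3 incubated with 10.5 µM ZMAL and 500 µM NAD+ in pH 8.0 Tris buffer (137 mM NaCl, 2.7 mM KCl, 1 mM MgCl2) containing 5% DMSO. Ran 4 h at 37 °C, then trypsin developer with 8 mM nicotinamide for 20 min at 37 °C. Fluorescence at Ex 390/Em 460 nm. Conversion without inhibitor held at 10–30%. Inhibition calculated versus DMSO control, at least three independent runs; IC50 by curve fitting.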

[6] = target: T5, NAD-dependent protein deacetylase sirtuin-2 (Homo sapiens) (UniProt Q8IXJ6); experiment: Inhibition of recombinant SIRT2 using ZMAL substrate at 50 uM after 4 hrs by homogeneous fluorescence assay; how it was run: as §1
T5 sequence (whole entry): T1 sequence (Q8IXJ6 whole entry)

SMILES | IC50 [1] | IC50 ([2]; read-out: IC50) | IC50 ([3]; read-out: IC50) | inhibition [5] | further results
O=C1CC(c2ccccc2)c2c(ccc3cc(Br)ccc23)O1 (stereo not given) | 1 µM | – | – | – | IC50 [2]: Not Active; IC50 [3]: Not Active; IC50 [4]: Not Active
NC(=O)C1CCCc2c1[nH]c1ccc(Cl)cc21 (stereo not given) | – | – | – | – | IC50 [2]: Not Active
O=C1NC(=S)NC(=O)C1=Cc1ccc(OCc2ccccc2)cc1 | 9.8 µM | 12.6 µM | 10.5 µM | – | –
C=CCN1C(=O)/C(=C/c2ccc(-c3cccc(Cl)c3Cl)o2)C(=O)NC1=S | 9.7 µM | 2.3 µM | 5.3 µM | 41% | –
O=C1NC(=S)NC(=O)C1=Cc1ccc(-c2ccccc2)cc1 | – | 30 µM | 50.5 µM | – | IC50 ([4]; read-out: IC50): 40.3 µM
C=CCN1C(=O)/C(=C/c2ccc(OCc3ccccc3)cc2)C(=O)NC1=S | – | 67.3 µM | 36.8 µM | 13% | inhibition [6]: inactive
COc1cc(C=C2C(=O)NC(=S)NC2=O)ccc1OCc1ccccc1Cl | 7.5 µM | 12.4 µM | 6.7 µM | – | –
O=C1NC(=S)NC(=O)C1=Cc1cn(Cc2ccccc2)c2ccccc12 | – | 16.6 µM | 28.4 µM | – | inhibition [6]: 20%
CC(C)c1ccc(C=C2C(=O)NC(=S)NC2=O)cc1 | 14.7 µM | 39.4 µM | 12.4 µM | 13% | –
O=c1[nH]c(=S)[nH]c(-c2ccccc2)c1Cc1c(O)ccc2ccccc12 [CAMBINOL] | – | 42.5 µM | – | – | –
Cc1ccc(C(=O)Nc2ccc(S(=O)(=O)O)c3cc(S(=O)(=O)O)cc(S(=O)(=O)O)c23)cc1NC(=O)c1cccc(NC(=O)Nc2cccc(C(=O)Nc3cc(C(=O)Nc4ccc(S(=O)(=O)O)c5cc(S(=O)(=O)O)cc(S(=O)(=O)O)c45)ccc3C)c2)c1 [SURAMIN] | 1.1 µM | – | – | – | IC50 [4]: Not Active
O=C1NC(=S)NC(=O)C1=Cc1ccc(-c2cccc(Cl)c2Cl)o1 | 10.4 µM | 3.6 µM | 3.4 µM | 30% | –
CC(NC(=O)c1ccccc1/N=C/c1c(O)ccc2ccccc12)c1ccccc1 (stereo not given) [SIRTINOL] | – | 48.9 µM | – | 24% | –
CCN1C(=O)/C(=C/c2ccc(OCc3ccccc3)cc2)C(=O)NC1=S | 14.4 µM | 12.9 µM | 53.2 µM | 25% | –
COc1ccc2c(C=C3C(=O)NC(=S)NC3=O)cccc2c1 | 11.7 µM | 22.4 µM | 6 µM | – | –
CS(=O)(=O)O.Cn1cc(C2=C(c3cn(CCCSC(=N)N)c4ccccc34)C(=O)NC2=O)c2ccccc21 | – | – | – | – | IC50 [2]: Not Active
O=C1NC(=S)NC(=O)C1=Cc1ccc(OCc2ccc(Br)cc2)cc1 | 3.4 µM | 6.2 µM | 9.9 µM | – | –
O=C1NC(=S)NC(=O)C1=Cc1c[nH]c2ccccc12 | 20.3 µM | 46.5 µM | 5.9 µM | 14% | –
CCN1C(=O)/C(=C/c2c[nH]c3ccccc23)C(=O)NC1=S | – | 55.9 µM | 89.3 µM | inactive | inhibition [6]: 10%
CN1C(=O)/C(=C/c2c[nH]c3ccccc23)C(=O)NC1=S | – | 27 µM | 42.4 µM | 17% | inhibition [6]: 20%
CN1C(=O)/C(=C/c2ccc(OCc3ccccc3)cc2)C(=O)NC1=S | 10 µM | 17.8 µM | 56.5 µM | 22% | –
